Experimental findings from ChEMBL document CHEMBL1821604, “Anticancer activity and cDNA microarray studies of a (RS)-1,2,3,5-tetrahydro-4,1-benzoxazepine-3-yl]-6-chloro-9H-purine, and an acyclic (RS)-O,N-acetalic 6-chloro-7H-purine” (Eur J Med Chem, 2011) are described below.

One series relates to MCF-10A. As to the kind of experiment: Cytotoxicity against human MCF10A cells after 6 days by SRB colorimetric assay. It is filed as cell-based. To be noted: 144 h. In general terms: In SRB staining, fixed cells bind dye roughly in proportion to their protein.
The nature of series [1]: Therapeutic index, ratio of IC50 for human MCF10A cells to IC50 for human MCF7 cells. As to conditions: MCF10A cells (normal) versus MCF7 cells (cancer), read-out: Ratio IC50. It is filed as cell-based. The essentials: (§1)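 Each cell line grown in DMEM with 10% FBS, 37 °C, 5% CO₂. Cells seeded and allowed 24 h, then drug added in medium (≤0.1% v/v DMSO). Medium and drug renewed at day 3, cells kept 3 more days. Sulforhodamine-B read at 492 nm. IC₅₀ taken from semilog dose-response curves by linear interpolation, triplicate wells, at least twice. Index = IC₅₀ normal line / IC₅₀ cancer line.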

A further series deals with HT-29. As to the kind of experiment: Cytotoxicity against human HT-29 cells after 6 days by SRB colorimetric assay. It is filed as functional, cell-based. To be noted: HT-29, 144 h.
Series [2] is described as follows: Cytotoxicity against rat IEC-6 cells after 6 days by SRB colorimetric assay. It is filed as cell-based. To be noted: IEC-6, 144 h.
Series [3] in a line: Therapeutic index, ratio of IC50 for rat IEC-6 cells to IC50 for human HT-29 cells. It is filed as cell-based. As to conditions: IEC-6 cells (normal) versus HT-29 cells (cancer), read-out: Ratio IC50. The gist of the method:
as §1

The subject of a further series is MCF7. As to the kind of experiment: Induction of apoptosis in human MCF7 cells at IC50 after 48 hrs using annexin V-FITC staining by flow cytometry. It is filed as functional. A general note: A flow cytometer gives signals particle by particle.

For the compound `O=c1[nH]cc(F)c(=O)[nH]1` [FLUOROURACIL], the IC50 with MCF-10A was 730 nM; in the series with HT-29, 1080 nM; in series [2], 660 nM. For the same compound, the selectivity ratio in series [1] stood at 0.17; in series [3], 0.61.
`CC(=O)O[C@H]1C(=O)[C@@]2(C)[C@H]([C@H](OC(=O)c3ccccc3)[C@]3(O)C[C@H](OC(=O)[C@H](O)[C@@H](NC(=O)c4ccccc4)c4ccccc4)C(C)=C1C3(C)C)[C@]1(OC(C)=O)CO[C@@H]1C[C@@H]2O` [PACLITAXEL]: in the series on MCF7, the Activity is reported as 43%.

A word on the IC50: it is the concentration at which inhibition is half-maximal. A higher IC50 goes with a need for much substance.
